Published values pooled from the literature.
Compare with care: the assays were run in different laboratories.
Target: Protein kinase C epsilon type (PRKCE, Homo sapiens, UniProt Q02156)
Sequence (Q02156 1-737, as in one of the studies): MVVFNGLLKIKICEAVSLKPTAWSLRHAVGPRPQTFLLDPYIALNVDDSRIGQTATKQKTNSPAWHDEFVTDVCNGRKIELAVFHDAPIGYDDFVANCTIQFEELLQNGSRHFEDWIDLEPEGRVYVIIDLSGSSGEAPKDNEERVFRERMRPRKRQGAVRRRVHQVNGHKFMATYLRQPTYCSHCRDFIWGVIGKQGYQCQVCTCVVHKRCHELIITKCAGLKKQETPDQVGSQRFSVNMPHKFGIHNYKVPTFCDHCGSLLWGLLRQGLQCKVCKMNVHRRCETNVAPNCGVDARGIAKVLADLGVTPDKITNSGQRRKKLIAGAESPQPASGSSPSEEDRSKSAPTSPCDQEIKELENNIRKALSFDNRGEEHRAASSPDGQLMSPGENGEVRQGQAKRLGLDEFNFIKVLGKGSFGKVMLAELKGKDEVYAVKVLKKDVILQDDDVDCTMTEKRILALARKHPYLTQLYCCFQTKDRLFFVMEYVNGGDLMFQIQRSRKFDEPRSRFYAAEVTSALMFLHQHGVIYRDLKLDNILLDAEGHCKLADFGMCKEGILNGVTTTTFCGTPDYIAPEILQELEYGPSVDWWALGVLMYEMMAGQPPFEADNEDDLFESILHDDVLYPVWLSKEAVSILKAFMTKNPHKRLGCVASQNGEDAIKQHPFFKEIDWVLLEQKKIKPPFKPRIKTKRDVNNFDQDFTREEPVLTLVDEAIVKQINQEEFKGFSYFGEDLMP

CCN1CCN(Cc2ccc(C(=O)Nc3ccc(C)c(Oc4ccc5c(c4)CC(=O)N5)c3)cc2C(F)(F)F)CC1 gave a remaining binding of 100% (binding, competition with immobilised ligand; 1 µM).
For CNC(=O)[C@@H]1CC[C@@H](n2c(-c3ccc4cnccc4c3)nc3ccc(C(=O)NCc4cccc(C(N)=O)c4)cc32)C1, the remaining binding was 85% (binding, competition with immobilised ligand; 1 µM).
With O=C(Nc1ccc(Oc2ccc(F)cc2)cc1)N1CCc2ncccc2[C@H]1c1ccc(F)cc1 the remaining binding was 100% (cell-free assay, competition with immobilised ligand; 1 µM).
C[C@@H]1CCN(c2nccc(-c3cnn4ncccc34)n2)C1 has a remaining binding of 100% (binding; 1 µM).
C[C@@H]1CN(c2ccc3ncc(-c4ccc5[nH]nc(C6CC6)c5c4)n3n2)C[C@H](C)O1 has a remaining binding of 64% (binding, competition with immobilised ligand; 0.5 µM).
The remaining binding of Cc1cnn2ncc(-c3ccnc(N(C)C)n3)c2c1 is reported as 100% (binding; 1 µM).
O=C(NCC1CCOCC1)c1n[nH]cc1NC(=O)c1c(F)cccc1F gave a remaining binding of 87% (binding, competition with immobilised ligand; 1 µM).
For CN(C)c1nccc(-c2cnc3ncccn23)n1, the remaining binding was 100% (binding; 1 µM).
With O=C(NCCCN1CCOCC1)c1ccc(Nc2nccc(-c3cc4ccccc4s3)n2)cc1 the remaining binding was 71% (binding, competition with immobilised ligand; 1 µM).
For CCS(=O)(=O)c1cc2cc(C[C@](O)(CC(C)(C)c3ccc(F)cc3C(N)=O)C(F)(F)F)[nH]c2cn1, the remaining binding was 96% (cell-free assay, competition with immobilised ligand; 1 µM).
O=C(c1ccc(Nc2ncc(Cl)c(-c3cc4ccccc4s3)n2)cc1)N1CCC(N2CCCC2)CC1 has a remaining binding of 50% (binding, competition with immobilised ligand; 1 µM).
For CS(=O)(=O)N1CCCC(NC(=O)[C@H](CCC2CCCCC2)NC(=O)c2ccc(CNc3ncnc4c3nnn4-c3ccccc3)cc2)C1 (stereo partly shown), the remaining binding was 63% (cell-free assay, competition with immobilised ligand; 0.1 µM).
CC(C)(C)c1ccc(-c2nc(CBr)nn2-c2cccc(O)c2)cc1 gave a remaining binding of 73% (cell-free assay, competition with immobilised ligand; 10 µM).
CN(c1ccnc(CNc2nc(Nc3ccc4c(c3)CC(=O)N4)ncc2C(F)(F)F)n1)S(C)(=O)=O has a remaining binding of 50% (cell-free assay, competition with immobilised ligand; 1 µM).
With N[C@H]1CCN(c2nccc(-c3cnn4ncccc34)n2)C1 the remaining binding was 100% (binding; 1 µM).
C=CC(=O)N1CCC(C(=O)NCC(=O)N2CCN(c3nc(-c4cnc(N)nc4C(F)F)nc(N4CCOCC4)n3)CC2)CC1 gave a remaining binding of 79% (binding, competition with immobilised ligand; 1 µM).
The remaining binding of COc1ncc2cc3ccccc3nc2c1C#N is reported as 89% (cell-free assay, competition with immobilised ligand; 5 µM).
With CN(C(=O)c1ccccc1)c1cc(N(C)c2ccc3c(c2)CCc2ccc(C(=O)NCCN4CCOCC4)cc2C3=O)ccc1F the remaining binding was 87% (cell-free assay, competition with immobilised ligand; 1 µM).
Nc1ncc2c(n1)-c1c([nH]c3ccc(C#CC4CC4)cc13)CCCC2 has a remaining binding of 98% (binding, competition with immobilised ligand; 1 µM).
With CC1CCCN1c1nccc(-c2cnn3ncccc23)n1 (stereo not shown) the remaining binding was 100% (binding; 1 µM).
For COc1cc(-c2cn(C3CCc4ccccc4N(CC(F)(F)F)C3=O)nn2)ccc1-n1ccc(C)n1 (stereo not shown), the remaining binding was 100% (cell-free assay, competition with immobilised ligand; 1 µM).
With c1cnn2ncc(-c3ccnc(N4CCC45COC5)n3)c2c1 the remaining binding was 100% (binding; 1 µM).
For O=C(c1ccc(Nc2nccc(-c3cc4ccccc4s3)n2)cc1)N1CCC(N2CCCC2)CC1, the remaining binding was 68% (binding, competition with immobilised ligand; 1 µM).
For CN(C)c1nccc(-c2cnn3ncccc23)n1, the remaining binding was 100% (binding; 1 µM).
CCC(=N\O)/C(C)=C/c1ccc(F)cc1 gave a remaining binding of 76% (cell-free assay, competition with immobilised ligand; 1 µM).
